Test results reported in ChEMBL document CHEMBL2203173 (J Med Chem, 2012).
pIC50: −log10 of the molar value.

Tests used:
[1] = tested on: Mus musculus; assay: Toxicity in BALB/c nu/nu mouse xenografted with human DMS53 cells assessed as change in spleen weight at 10 mg/kg, po administered for 3 times a week measured after 20 days; type: organism-based, DMS-53; set-up: dose 10 mg/kg, route oral; settings: in vivo, 480 h
In short: (§1)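 DMS-53 xenograft nude mice were gavaged 3 times/week in 30% propylene glycol/saline vehicle for 20 days and then sacrificed. Organ weights and histology of spleen, kidney, liver, heart, lungs and brain were compared with vehicle controls. n = 6-11 mice/condition.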

[2] = Toxicity in po dosed BALB/c nu/nu mouse xenografted with human DMS53 cells measured for 28 days; type: organism-based, DMS-53; settings: in vivo
In short: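 Oral dose-range-finding study to set the maximum tolerated dose in nude mice bearing DMS-53 tumors, with dosing over a 28-day treatment period.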

[3] = tested on: Mus musculus; assay: Cardiotoxicity in human DMS53 cells xenografted BALB/c nu/nu mouse at 10 mg/kg, po administered for 3 times a week measured after 20 days; type: toxicity, organism-based, DMS-53; set-up: dose 10 mg/kg, route oral; settings: in vivo, 480 h
In short: (§2)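 DMS-53 xenograft nude mice given oral gavage 3 times/week in 30% propylene glycol/saline for 20 days. Heart sections taken after 20 days were stained with Gomori Trichrome for fibrosis and viewed at 100×. Other organs were examined histologically.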

[4] = tested on: Mus musculus; assay: Cardiotoxicity in BALB/c nu/nu mouse xenografted with human DMS53 cells at 7.5 mg/kg, po administered for 3 times a week measured after 20 days; type: toxicity, organism-based, DMS-53; set-up: dose 7.5 mg/kg, route oral; settings: in vivo, 480 h; in short: as §2
[5] = tested on: Mus musculus; assay: Toxicity in BALB/c nu/nu mouse xenografted with human DMS53 cells assessed as cardiac fibrosis at 20 mg/kg, po administered for 3 times a week measured after 20 days using Gomori Trichrome stain; type: organism-based, Heart, DMS-53; set-up: dose 20 mg/kg, route oral; settings: in vivo, 480 h; in short: as §2
[6] = tested on: Mus musculus; assay: Toxicity in BALB/c nu/nu mouse xenografted with human DMS53 cells assessed as cardiac fibrosis at 10 mg/kg, po administered for 3 times a week measured after 20 days using Gomori Trichrome stain; type: organism-based, Heart, DMS-53; set-up: dose 10 mg/kg, route oral; settings: in vivo, 480 h; in short: as §2
[7] = tested on: Mus musculus; assay: Toxicity in BALB/c nu/nu mouse xenografted with human DMS53 cells assessed as cardiac fibrosis at 7.5 mg/kg, po administered for 3 times a week measured after 20 days using Gomori Trichrome stain; type: organism-based, Heart, DMS-53; set-up: dose 7.5 mg/kg, route oral; settings: in vivo, 480 h; in short: as §2
[8] = tested on: Mus musculus; assay: Toxicity in BALB/c nu/nu mouse xenografted with human DMS53 cells assessed as change in brain histology at 20 mg/kg, po administered for 3 times a week measured after 20 days; type: organism-based, DMS-53; set-up: dose 20 mg/kg, route oral; settings: in vivo, 480 h
In short: (§3)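 Nude mice bearing DMS-53 xenografts gavaged 3 times/week for 20 days, vehicle 30% propylene glycol/saline, vehicle controls, n = 6-11 mice/condition. Sacrifice on day 20. Organ weights and hematological indices recorded. Spleen, kidney, liver, heart, lungs and brain examined histologically, hearts stained with Gomori Trichrome for fibrosis.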

[9] = tested on: Mus musculus; assay: Toxicity in BALB/c nu/nu mouse xenografted with human DMS53 cells assessed as change in brain histology at 10 mg/kg, po administered for 3 times a week measured after 20 days; type: organism-based, DMS-53; set-up: dose 10 mg/kg, route oral; settings: in vivo, 480 h; in short: as §3
[10] = tested on: Mus musculus; assay: Toxicity in BALB/c nu/nu mouse xenografted with human DMS53 cells assessed as change in brain histology at 7.5 mg/kg, po administered for 3 times a week measured after 20 days; type: organism-based, DMS-53; set-up: dose 7.5 mg/kg, route oral; settings: in vivo, 480 h; in short: as §3
[11] = tested on: Mus musculus; assay: Toxicity in BALB/c nu/nu mouse xenografted with human DMS53 cells assessed as change in lungs histology at 20 mg/kg, po administered for 3 times a week measured after 20 days; type: organism-based, DMS-53; set-up: dose 20 mg/kg, route oral; settings: in vivo, 480 h; in short: as §3
[12] = tested on: Mus musculus; assay: Toxicity in BALB/c nu/nu mouse xenografted with human DMS53 cells assessed as change in lungs histology at 10 mg/kg, po administered for 3 times a week measured after 20 days; type: organism-based, DMS-53; set-up: dose 10 mg/kg, route oral; settings: in vivo, 480 h; in short: as §3
[13] = tested on: Mus musculus; assay: Toxicity in BALB/c nu/nu mouse xenografted with human DMS53 cells assessed as change in lungs histology at 7.5 mg/kg, po administered for 3 times a week measured after 20 days; type: organism-based, DMS-53; set-up: dose 7.5 mg/kg, route oral; settings: in vivo, 480 h; in short: as §1
[14] = tested on: Mus musculus; assay: Toxicity in BALB/c nu/nu mouse xenografted with human DMS53 cells assessed as change in heart histology at 20 mg/kg, po administered for 3 times a week measured after 20 days; type: organism-based, DMS-53; set-up: dose 20 mg/kg, route oral; settings: in vivo, 480 h; in short: as §3
[15] = tested on: Mus musculus; assay: Toxicity in BALB/c nu/nu mouse xenografted with human DMS53 cells assessed as change in heart histology at 10 mg/kg, po administered for 3 times a week measured after 20 days; type: organism-based, DMS-53; set-up: dose 10 mg/kg, route oral; settings: in vivo, 480 h; in short: as §3
[16] = tested on: Mus musculus; assay: Toxicity in BALB/c nu/nu mouse xenografted with human DMS53 cells assessed as change in liver histology at 20 mg/kg, po administered for 3 times a week measured after 20 days; type: organism-based, DMS-53; set-up: dose 20 mg/kg, route oral; settings: in vivo, 480 h; in short: as §3
[17] = tested on: Mus musculus; assay: Cardiotoxicity in human DMS53 cells xenografted BALB/c nu/nu mouse at 20 mg/kg, po administered for 3 times a week measured after 20 days; type: toxicity, organism-based, DMS-53; set-up: dose 20 mg/kg, route oral; settings: in vivo, 480 h; in short: as §2
[18] = tested on: Mus musculus; assay: Toxicity in BALB/c nu/nu mouse xenografted with human DMS53 cells assessed as change in liver histology at 10 mg/kg, po administered for 3 times a week measured after 20 days; type: organism-based, DMS-53; set-up: dose 10 mg/kg, route oral; settings: in vivo, 480 h; in short: as §3
[19] = tested on: Mus musculus; assay: Toxicity in BALB/c nu/nu mouse xenografted with human DMS53 cells assessed as change in liver histology at 7.5 mg/kg, po administered for 3 times a week measured after 20 days; type: organism-based, DMS-53; set-up: dose 7.5 mg/kg, route oral; settings: in vivo, 480 h; in short: as §3
[20] = tested on: Mus musculus; assay: Toxicity in BALB/c nu/nu mouse xenografted with human DMS53 cells assessed as change in kidney histology at 20 mg/kg, po administered for 3 times a week measured after 20 days; type: organism-based, DMS-53; set-up: dose 20 mg/kg, route oral; settings: in vivo, 480 h; in short: as §3
[21] = tested on: Mus musculus; assay: Toxicity in BALB/c nu/nu mouse xenografted with human DMS53 cells assessed as change in kidney histology at 10 mg/kg, po administered for 3 times a week measured after 20 days; type: organism-based, DMS-53; set-up: dose 10 mg/kg, route oral; settings: in vivo, 480 h; in short: as §3
[22] = tested on: Mus musculus; assay: Toxicity in BALB/c nu/nu mouse xenografted with human DMS53 cells assessed as change in kidney histology at 7.5 mg/kg, po administered for 3 times a week measured after 20 days; type: organism-based, DMS-53; set-up: dose 7.5 mg/kg, route oral; settings: in vivo, 480 h; in short: as §3
[23] = tested on: Mus musculus; assay: Toxicity in BALB/c nu/nu mouse xenografted with human DMS53 cells assessed as change in spleen histology at 20 mg/kg, po administered for 3 times a week measured after 20 days; type: organism-based, DMS-53; set-up: dose 20 mg/kg, route oral; settings: in vivo, 480 h; in short: as §1
[24] = tested on: Mus musculus; assay: Toxicity in BALB/c nu/nu mouse xenografted with human DMS53 cells assessed as change in spleen histology at 10 mg/kg, po administered for 3 times a week measured after 20 days; type: organism-based, DMS-53; set-up: dose 10 mg/kg, route oral; settings: in vivo, 480 h; in short: as §1
[25] = tested on: Mus musculus; assay: Toxicity in BALB/c nu/nu mouse xenografted with human DMS53 cells assessed as change in spleen histology at 7.5 mg/kg, po administered for 3 times a week measured after 20 days; type: organism-based, DMS-53; set-up: dose 7.5 mg/kg, route oral; settings: in vivo, 480 h; in short: as §1
[26] = tested on: Mus musculus; assay: Toxicity in BALB/c nu/nu mouse xenografted with human DMS53 cells assessed as change in hematocrit level at 10 mg/kg, po administered for 3 times a week measured after 20 days; type: organism-based, DMS-53; set-up: dose 10 mg/kg, route oral; settings: in vivo, 480 h; in short: as §3
[27] = tested on: Mus musculus; assay: Toxicity in BALB/c nu/nu mouse xenografted with human DMS53 cells assessed as change in hemoglobin level at 10 mg/kg, po administered for 3 times a week measured after 20 days; type: organism-based, DMS-53; set-up: dose 10 mg/kg, route oral; settings: in vivo, 480 h; in short: as §3
[28] = tested on: MRC5; assay: Antiproliferative activity at human MRC5 cells after 72 hrs by MTT assay; type: functional, cell-based; settings: MRC5, 72 h
[29] = tested on: A549; assay: Antiproliferative activity at human A549 cells after 72 hrs by MTT assay; type: functional, cell-based
[30] = tested on: DMS-53; assay: Antiproliferative activity at human DMS53 cells after 72 hrs by MTT assay; type: functional, cell-based; settings: Homo sapiens, DMS-53, 72 h
[31] = tested on: Mus musculus; assay: Toxicity in BALB/c nu/nu mouse xenografted with human DMS53 cells assessed as change in heart weight at 10 mg/kg, po administered for 3 times a week measured after 20 days; type: organism-based, DMS-53; set-up: dose 10 mg/kg, route oral; settings: in vivo, 480 h; in short: as §3

For `CN(C(=S)NN=C(c1ccccn1)c1ccccn1)C1CCCCC1.Cl`, the Activity [1] was “Non-toxic”, the MTD at 672 h [2] was 20 mg/kg and the Activity [3] was “Non-toxic”. The Activity [4] was “Non-toxic”, the Activity [5] was “Non-toxic” and the Activity [6] was “Non-toxic”. The Activity [7] was “Non-toxic”, the Activity [8] was “Non-toxic” and the Activity [9] was “Non-toxic”. The Activity [10] was “Non-toxic”, the Activity [11] was “Non-toxic” and the Activity [12] was “Non-toxic”. The Activity [13] was “Non-toxic”, the Activity [14] was “Non-toxic” and the Activity [15] was “Non-toxic”. The Activity [16] was “Non-toxic”, the Activity [17] was “Non-toxic” and the Activity [18] was “Non-toxic”. For the same molecule, the Activity [19] was “Non-toxic”, the Activity [20] was “Non-toxic” and the Activity [21] was “Non-toxic”. For the same molecule, the Activity [22] was “Non-toxic”, the Activity [23] was “Non-toxic” and the Activity [24] was “Non-toxic”. For the same molecule, the Activity [25] was “Non-toxic”, the Activity [26] was “Non-toxic” and the Activity [27] was “Non-toxic”. For the same molecule, the pIC50 [28] was under 5.00, the pIC50 ([29]; Homo sapiens, A549, 72 h) was 8.40 and the pIC50 [30] was 8.15. For the same molecule, the Activity [31] was “Non-toxic”.
In the case of `CCN(C)C(=S)NN=C(c1ccccn1)c1ccccn1.Cl`, the Activity [1] was “Non-toxic”, the MTD at 672 h [2] was 10 mg/kg and the Activity [3] was “Non-toxic”. For the same molecule, the Activity [4] was “Non-toxic”, the Activity [5] was “Non-toxic” and the Activity [6] was “Non-toxic”. The Activity [7] was “Non-toxic”, the Activity [8] was “Non-toxic” and the Activity [9] was “Non-toxic”. For the same molecule, the Activity [10] was “Non-toxic”, the Activity [11] was “Non-toxic” and the Activity [12] was “Non-toxic”. The Activity [13] was “Non-toxic”, the Activity [14] was “Non-toxic” and the Activity [15] was “Non-toxic”. For the same molecule, the Activity [16] was “Non-toxic”, the Activity [17] was “Non-toxic” and the Activity [18] was “Non-toxic”. The Activity [19] was “Non-toxic”, the Activity [20] was “Non-toxic” and the Activity [21] was “Non-toxic”. For the same molecule, the Activity [22] was “Non-toxic”, the Activity [23] was “Non-toxic” and the Activity [24] was “Non-toxic”. For the same molecule, the Activity [25] was “Non-toxic”, the Activity [26] was “Toxic” and the Activity [27] was “Toxic”. The pIC50 [28] was under 5.00, the pIC50 ([29]; a549) was 9.00 and the pIC50 [30] was 8.22. For the same molecule, the Activity [31] was “Toxic”.
